The test concerns RAW264.7. As to the kind of experiment: Antiinflammatory activity in mouse RAW264.7 cells assessed as inhibition of LPS-induced nitric oxide production pretreated for 1 hr followed by LPS stimulation measured after 24 hrs by griess assay. It counts as functional, cell-based. Summed up: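 Compound added 1 h before lipopolysaccharide, then 24 h incubation. Culture supernatant mixed with Griess reagent, 10 min at room temperature; absorbance read at 550 nm, nitrite quantified from NaNO2 standard curve. Run in triplicate.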
Usually IC50 stands for the midpoint of a concentration-inhibition curve. Turning to `CC[C@H](C)C(=O)c1c(O)cc(OC)c2c1O[C@@]1(C)[C@@H]2C[C@H](C(C)C)[C@H]1C=O`, the IC50 was 15.3 µM.
The result for `COc1cc(O)c(C(=O)CC(C)C)c2c1[C@@H]1C[C@H](C(C)C)C=C[C@]1(C)O2` reads over 50 µM.
Regarding `COc1cc(O)c(C(=O)C(C)C)c2c1[C@H]1C[C@H](C(C)C)[C@H]3O[C@H]3[C@@]1(C)O2`, the IC50 is over 50 µM.
Regarding `CC[C@H](C)C(=O)c1c(O)cc(OC)c2c1O[C@@]1(C)[C@@H]2C[C@H](C(C)C)[C@H]2O[C@H]21`, the IC50 was over 50 µM.
`CC[C@H](C)C(=O)c1c(O)cc(OC)c2c1O[C@]1(C)C=C[C@@H](C(C)C)C[C@H]21`: the IC50 is over 50 µM.
For `COc1cc(O)c(C(=O)C(C)C)c2c1[C@@H]1[C@@H](C(C)C)CC=C(C)[C@@H]1O2`, the IC50 was over 50 µM.
As to `COc1cc(O)c(C(=O)C(C)C)c2c1[C@H]1C[C@H](C(C)C)C=C[C@@]1(C)O2`, the IC50 was over 50 µM.
As to `COc1cc(O)c(C(=O)CC(C)C)c2c1[C@H]1C[C@H](C(C)C)C=C[C@@]1(C)O2`, the IC50 is over 50 µM.
The result for `COc1cc(O)c(C(=O)C(C)C)c2c1[C@H]1C[C@H](C(C)C)[C@@H](C=O)[C@@]1(C)O2` reads 17.7 µM.
Regarding `COc1ccc2c(c1)c(CC(=O)O)c(C)n2C(=O)c1ccc(Cl)cc1` [INDOMETHACIN], the IC50 was 21.1 µM.

Values taken from ChEMBL document CHEMBL4130602, “Rearranged Phloroglucinol-Monoterpenoid Adducts from Callistemon rigidus” (J Nat Prod, 2018).
